Bioassay records from PubChem.
E-sel inducer: induces E-selectin expression in human endothelial cells; activation, % at 7.58 µM; HUVEC E-selectin immunofluorescence imaging; normalized: neutral wells 0, TNF-alpha wells 100; 260,000 tested, 0.37% active; AID 686992;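 active = mean E-selectin-positive cell signal at least 10% of the positive control, reached in at least 60% of replicates, without over 20% cell loss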
Target sequence (P16581 whole entry, looked up): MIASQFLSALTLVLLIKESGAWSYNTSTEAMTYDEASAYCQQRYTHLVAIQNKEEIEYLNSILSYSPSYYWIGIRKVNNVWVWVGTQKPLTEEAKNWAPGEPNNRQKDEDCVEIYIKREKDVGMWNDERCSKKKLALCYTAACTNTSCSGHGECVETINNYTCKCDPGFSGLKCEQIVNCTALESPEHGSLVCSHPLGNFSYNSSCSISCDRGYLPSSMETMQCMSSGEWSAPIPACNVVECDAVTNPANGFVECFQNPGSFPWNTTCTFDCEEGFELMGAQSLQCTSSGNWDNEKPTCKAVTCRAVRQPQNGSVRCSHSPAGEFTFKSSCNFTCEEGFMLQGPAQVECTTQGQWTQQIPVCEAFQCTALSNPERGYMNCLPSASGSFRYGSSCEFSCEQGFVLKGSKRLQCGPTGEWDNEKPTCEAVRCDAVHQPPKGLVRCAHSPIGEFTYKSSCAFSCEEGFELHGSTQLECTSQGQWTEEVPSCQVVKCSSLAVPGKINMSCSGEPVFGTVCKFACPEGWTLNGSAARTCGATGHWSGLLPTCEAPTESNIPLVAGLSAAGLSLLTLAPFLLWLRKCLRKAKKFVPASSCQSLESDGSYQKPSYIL
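Test system: HUVEC | Signal: Immunofluorescence imaging | Read-out: Percent E-selectin-positive cells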
XiGFP reactiv: X-chromosome reactivation activator; AID 743238; activation, % at 7.58 µM; XiGFP mouse fibroblasts, % GFP-positive cells imaging, 3 d; cells co-treated with 5-aza-dC sensitizer; scaled so ellipticine positive control = 100%; 360,000 tested, 0.055% active;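 active = mean normalized replicate activation at least 10% and every replicate at or above 10%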;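 note: 0% = median of on-plate neutral control wells and 100% = ellipticine 6 µM median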
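System: 68-5-11 XiGFP fibroblast line; Timing: 3 days compound exposure; Compound dosing: one concentration, pinned; Benchmarks: positive control ellipticine, 6 µM final; Buffer or medium: DMEM containing 5-aza-dC.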
Active calls of the source: *; · = no result given. This excerpt belongs to a sample that is enriched for hits.

SMILES	E-sel inducer	XiGFP reactiv
Cc1ccc(S(=O)(=O)NC(Cc2ccccc2)C(=O)O)cc1C (stereo not drawn)	59*	0
C[C@H]1CN([C@@H](C)CO)C(=O)c2cc(NC(=O)Cn3cnnn3)ccc2O[C@@H]1CN(C)Cc1ccccc1	0	-1
O=C1CN(C(=O)COC(=O)c2ccccc2O)c2ccccc2N1	·	0
Nc1sc(-c2ccccc2)cc1C(=O)NCCc1ccc(Cl)cc1	0	0
Cc1noc(C)c1NC(=O)Nc1ccc2c(c1)C(=O)N([C@H](C)CO)C[C@@H](C)[C@@H](CN(C)S(C)(=O)=O)O2	-8	0
C[C@H](CO)N1C[C@H](C)[C@H](CN(C)Cc2ccncc2)Oc2ccc(NS(C)(=O)=O)cc2CC1=O	257*	0
C[C@H]1CN([C@@H](C)CO)C(=O)c2cccc(NC(=O)Nc3ccc(F)cc3)c2O[C@H]1CN(C)Cc1ccncc1	58*	0
CN(C)c1ccc(C=c2c3cc([N+](=O)[O-])ccc3n3c2cc(-c2ccccc2)[n+]3C)cc1	218*	0
CC(C)NC(=O)Nc1ccc2c(c1)CC(=O)N([C@@H](C)CO)C[C@@H](C)[C@H](CN(C)Cc1ccc(C(=O)O)cc1)O2	6	2
C[C@@H]1CN([C@@H](C)CO)C(=O)Cc2cc(NS(=O)(=O)c3ccc(Cl)cc3)ccc2O[C@@H]1CN(C)C(=O)NC1CCCCC1	-2	-1
NC(=NC(=O)c1ccc(OC(F)(F)F)cc1)c1ccc(C(F)(F)F)cn1	·	0
Cc1cc(NC(=O)c2ccc(Cl)cc2)n(CCC#N)n1	·	0
CCCNC(=O)Nc1ccc2c(c1)C(=O)N(C)C[C@H](OC)[C@@H](C)CN(C(=O)C1CCOCC1)[C@@H](C)CO2	0	0
COc1ccc(S(=O)(=O)N(C)C[C@@H]2OCCCC[C@@H](C)Oc3ccc(NC(=O)c4ccncc4)cc3C(=O)N([C@H](C)CO)C[C@@H]2C)cc1	0	0
Oc1ccc(/C=N/Nc2ccnc3cc(Cl)ccc23)c(O)c1	-3	68*
COc1cccc(-c2cn(CC[C@H]3CC[C@H](NC(=O)CN(C)C)[C@@H](CO)O3)nn2)c1	0	0
C[C@@H]1CCCCO[C@H](CN(C)C(=O)c2ccncc2)[C@@H](C)CN([C@H](C)CO)C(=O)c2cc(NC(=O)c3ccncc3)ccc2O1	0	0
COc1ccccc1S(=O)(=O)N[C@@H]1CC[C@H](CCn2cc(C3CCCCC3)nn2)O[C@@H]1CO	0	0
C[C@H]1CN([C@@H](C)CO)C(=O)Cc2cc(NS(=O)(=O)c3ccc(F)cc3)ccc2O[C@H]1CN(C)S(=O)(=O)c1ccc(Cl)cc1	198*	0
Cc1ccccc1CN(C)C[C@@H]1OCc2cn(nn2)CCCC(=O)N([C@H](C)CO)C[C@@H]1C	0	0
C[C@@H]1CN([C@H](C)CO)S(=O)(=O)c2ccc(-c3ccc(C#N)cc3)cc2O[C@@H]1CN(C)CC1CC1	0	-1
Cc1ccc(NC(=O)COc2ccc(-c3nnco3)cc2)cc1S(=O)(=O)N1CCOCC1	0	23*
CCCNC(=O)N1CC2(CN(C(=O)c3cccnc3)C2)c2c([nH]c3cc(OC)ccc23)[C@H]1CO	·	0
CN(/N=C/c1cc(Cl)cc(Cl)c1O)C(=S)NC(C)(C)C	71*	0
C[C@@H]1CN([C@@H](C)CO)C(=O)c2cc(NC(=O)Cc3ccccc3)ccc2O[C@@H](C)CCCCO[C@@H]1CN(C)C(=O)CCCN(C)C	·	0
SMILES	E-sel inducer	XiGFP reactiv
CCN1/C(=N\N)c2cccc3cccc1c23	37*	0
COc1ccc(C)cc1NC(=O)C(OC(=O)CNC(=O)c1cc(C)cc(C)c1)c1ccccc1 (stereo not drawn)	·	0
C[C@H]1CN([C@@H](C)CO)C(=O)Cc2cc(NS(=O)(=O)c3ccc(F)cc3)ccc2O[C@@H]1CN(C)S(=O)(=O)c1ccc(Cl)cc1	60*	0
CN(C)c1ccc(C=c2c3ccccc3n3c2cc(-c2ccc(Cl)cc2)[n+]3C)cc1	122*	0
CC=Cc1ccc2n(c1=O)C[C@H]1[C@H](CO)[C@@H](C(=O)NCCC)[C@@H]2N1C(=O)c1ccccc1F (mixture of isomers)	0	0
Nc1[nH]c2cc([N+](=O)[O-])ccc2c1-c1ccccn1	·	100*
CC=Cc1ccc2n(c1=O)C[C@@H]1[C@@H](CO)[C@H](C(=O)NCC)[C@H]2N1C(=O)Nc1cc(F)ccc1F (mixture of isomers)	0	0
Cc1ccccc1OCC(O)Cn1c(Br)nc2c1c(=O)[nH]c(=O)n2C (stereo not drawn)	-2	0
C[C@@H]1CN([C@@H](C)CO)S(=O)(=O)c2ccc(C#Cc3ccccc3F)cc2O[C@@H]1CN(C)C	0	0
CC(C)NC(=O)N[C@@H]1CC[C@@H](CC(=O)NCCN2CCCC2)O[C@@H]1CO	0	0
C[C@H]1CN([C@@H](C)CO)C(=O)c2cccc(NC(=O)c3ccncc3)c2O[C@H]1CN(C)Cc1ccc(C(=O)Nc2ccccc2N)cc1	51*	0
CCOC(=O)c1cccc(NC(=O)c2cc(C)nn2-c2ccccc2)c1	41*	0
COc1ccc(NC(=O)Nc2ccc3c(c2)[C@@H]2C[C@@H](CC(=O)N(C)C)O[C@@H](CO)[C@@H]2O3)cc1	0	1
C[C@@H]1CN([C@@H](C)CO)C(=O)c2cc(NC(=O)Cc3ccccc3)ccc2O[C@@H]1CN(C)S(=O)(=O)c1ccc(Cl)cc1	-14	0
CCc1cccc(NC(=O)CCc2nc3sc4c(c3c(=O)[nH]2)CCCC4)c1	84*	0
Cc1noc(C)c1S(=O)(=O)N(C)C[C@@H]1Oc2ccc(NS(C)(=O)=O)cc2CC(=O)N([C@@H](C)CO)C[C@H]1C	0	0
Cc1ccc(NC(=O)c2cc(C)nn2-c2ccccc2)cc1	0	0
Cc1[nH]c2ccccc2c1/C=N/Nc1ccc([N+](=O)[O-])cc1	·	75*
C[C@H](CO)N1C[C@H](C)[C@H](CN(C)C(=O)Nc2ccc(F)cc2)Oc2ccc(NC(=O)CCCCCC(=O)Nc3ccccc3N)cc2C1=O	-15	0
COc1ccccc1P(=O)(Cc1ccccc1[N+](=O)[O-])c1ccccc1 (stereo not drawn)	59*	0
N#C/C(=C\c1ccc(-c2ccc(F)cc2)o1)C(=O)Nc1nc(-c2cccs2)cs1	0	0
C[C@H]1CN(C)C(=O)c2cc(N)ccc2O[C@@H]1CN(C)C(=O)OC(C)(C)C	·	0
C[C@@H]1CN([C@@H](C)CO)C(=O)Cc2cc(NS(=O)(=O)c3ccc(Cl)cc3)ccc2O[C@H]1CN(C)S(=O)(=O)c1ccc(Cl)cc1	1	0
COc1cc2c3nnc(-c4ccc(F)cc4)c-3cn(Cc3ccc(C)cc3)c2cc1OC	1	98*
Cc1[nH]c2ccccc2c1/C=N/NC(=O)c1cccc(F)c1	4	0
CCn1nc(C)c(NC(=O)c2ccc(Cl)cc2)c1C	-1	0
C[C@H]1CN([C@@H](C)CO)C(=O)Cc2cc(NS(=O)(=O)c3ccc(F)cc3)ccc2O[C@@H]1CN(C)C(=O)NC1CCCCC1	0	0
